Data taken from ChEMBL document CHEMBL4251614, “Development of inhibitors of receptor protein tyrosine phosphatase β/ζ (PTPRZ1) as candidates for CNS disorders” (Eur J Med Chem, 2018).
The source made the active and inactive calls.

How the values were obtained:
[1] = molecular target: T1, Receptor-type tyrosine-protein phosphatase zeta (Homo sapiens, UniProt P23471); experiment: Inhibition of human recombinant PTPRZ1 using pNPP as substrate at 1 uM by fluorescence spectrometric analysis relative to control
T1 sequence (P23471 whole entry): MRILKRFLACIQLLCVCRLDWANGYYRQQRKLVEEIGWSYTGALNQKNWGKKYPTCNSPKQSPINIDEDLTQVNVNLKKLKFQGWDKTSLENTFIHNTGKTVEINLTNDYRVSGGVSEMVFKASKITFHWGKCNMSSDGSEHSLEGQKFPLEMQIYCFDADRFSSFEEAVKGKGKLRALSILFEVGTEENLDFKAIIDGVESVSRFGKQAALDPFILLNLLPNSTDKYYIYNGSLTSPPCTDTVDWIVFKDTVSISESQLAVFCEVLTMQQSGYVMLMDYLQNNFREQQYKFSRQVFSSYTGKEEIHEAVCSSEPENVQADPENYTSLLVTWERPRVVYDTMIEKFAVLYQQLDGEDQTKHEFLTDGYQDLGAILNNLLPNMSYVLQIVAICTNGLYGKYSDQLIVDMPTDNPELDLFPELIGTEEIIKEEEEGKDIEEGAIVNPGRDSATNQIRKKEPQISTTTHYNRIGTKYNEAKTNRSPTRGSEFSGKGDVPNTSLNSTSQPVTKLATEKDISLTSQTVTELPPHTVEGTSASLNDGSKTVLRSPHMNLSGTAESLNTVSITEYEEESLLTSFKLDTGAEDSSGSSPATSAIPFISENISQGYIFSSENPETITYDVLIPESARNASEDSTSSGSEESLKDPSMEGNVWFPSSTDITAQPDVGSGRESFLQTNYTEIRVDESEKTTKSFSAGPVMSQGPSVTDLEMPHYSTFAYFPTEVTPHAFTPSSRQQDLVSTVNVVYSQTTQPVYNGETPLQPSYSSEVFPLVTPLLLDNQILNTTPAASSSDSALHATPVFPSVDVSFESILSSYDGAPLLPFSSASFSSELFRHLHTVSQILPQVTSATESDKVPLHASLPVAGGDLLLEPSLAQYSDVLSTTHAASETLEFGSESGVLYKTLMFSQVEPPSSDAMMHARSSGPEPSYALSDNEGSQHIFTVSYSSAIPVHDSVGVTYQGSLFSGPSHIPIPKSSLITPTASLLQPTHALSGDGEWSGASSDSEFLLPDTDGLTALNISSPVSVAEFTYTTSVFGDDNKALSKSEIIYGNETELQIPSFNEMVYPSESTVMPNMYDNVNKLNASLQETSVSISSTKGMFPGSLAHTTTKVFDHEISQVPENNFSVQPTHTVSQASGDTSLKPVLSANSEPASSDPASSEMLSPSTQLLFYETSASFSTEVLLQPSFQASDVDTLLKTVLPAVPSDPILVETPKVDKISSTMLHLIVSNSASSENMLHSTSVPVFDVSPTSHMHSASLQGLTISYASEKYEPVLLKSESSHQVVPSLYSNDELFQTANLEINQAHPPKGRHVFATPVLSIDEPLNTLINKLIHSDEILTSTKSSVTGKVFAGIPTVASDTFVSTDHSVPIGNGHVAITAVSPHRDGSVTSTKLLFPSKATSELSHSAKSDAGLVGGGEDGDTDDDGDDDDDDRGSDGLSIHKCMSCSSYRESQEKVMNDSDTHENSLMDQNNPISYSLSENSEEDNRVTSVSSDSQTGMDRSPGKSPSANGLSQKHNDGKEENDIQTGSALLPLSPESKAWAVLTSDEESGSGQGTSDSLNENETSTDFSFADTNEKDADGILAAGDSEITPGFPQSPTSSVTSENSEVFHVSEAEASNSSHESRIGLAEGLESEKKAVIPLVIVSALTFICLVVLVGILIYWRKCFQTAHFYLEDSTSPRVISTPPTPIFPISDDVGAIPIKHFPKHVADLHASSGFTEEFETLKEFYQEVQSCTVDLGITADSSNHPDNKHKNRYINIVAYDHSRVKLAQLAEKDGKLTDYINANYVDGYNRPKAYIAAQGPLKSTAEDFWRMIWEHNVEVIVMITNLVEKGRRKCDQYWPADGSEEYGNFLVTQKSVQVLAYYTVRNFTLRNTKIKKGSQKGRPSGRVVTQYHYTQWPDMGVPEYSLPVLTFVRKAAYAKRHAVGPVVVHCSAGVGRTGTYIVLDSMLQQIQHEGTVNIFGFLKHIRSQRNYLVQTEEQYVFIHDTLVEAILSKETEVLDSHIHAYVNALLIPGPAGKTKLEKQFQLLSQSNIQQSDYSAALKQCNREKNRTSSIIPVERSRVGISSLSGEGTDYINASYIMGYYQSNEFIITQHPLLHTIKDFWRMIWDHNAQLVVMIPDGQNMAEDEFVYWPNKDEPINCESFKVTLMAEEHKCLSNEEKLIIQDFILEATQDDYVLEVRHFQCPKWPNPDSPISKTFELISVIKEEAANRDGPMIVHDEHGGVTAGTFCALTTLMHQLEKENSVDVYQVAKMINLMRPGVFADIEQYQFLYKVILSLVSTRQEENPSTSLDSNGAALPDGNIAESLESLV
Summary of the method: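 Screening used single-point testing at 1.0 μM against 0.1 μM human recombinant PTPRZ1 with p-NPP substrate. Phosphate release was detected with a phosphate sensor reagent by fluorescence (excitation 430 nm, emission 450 nm). The cutoff for activity was at least 10% inhibition of phosphatase activity.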

[2] = molecular target: T1, Receptor-type tyrosine-protein phosphatase zeta; experiment: Inhibition of PTPRZ1 in human HeLa cells assessed as increase in EGF-induced tryrosine phosphorylation at 0.1 to 10 uM incubated for 10 mins after EGF stimulation for 10 mins by ELISA relative to control; assay type: cell-based
Summary of the method: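 HeLa cells were grown in RPMI-1640 with 10% FBS and seeded at 2 × 10^4 cells/well in triplicate. After 24 h serum starvation, cells received 50 ng/mL EGF for 10 min, then compound at 0.1, 1.0 or 10.0 μM for 10 min, against 0.25% DMSO control. Total phosphotyrosine was measured by a tyrosine-phosphorylation ELISA kit. A rise of at least 10% was the selection criterion.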

[3] = molecular target: T1, Receptor-type tyrosine-protein phosphatase zeta; experiment: Inhibition of PTPRZ1 (unknown origin) using pNPP as substrate preincubated for 15 mins followed by substrate addition measured after 10 mins by spectrophotometric analysis
[4] = molecular target: T2, Tyrosine-protein phosphatase non-receptor type 1 (Homo sapiens, UniProt P18031); experiment: Inhibition of human recombinant PTP1B using pNPP as substrate by fluorescence spectrometric analysis
T2 sequence (P18031 whole entry): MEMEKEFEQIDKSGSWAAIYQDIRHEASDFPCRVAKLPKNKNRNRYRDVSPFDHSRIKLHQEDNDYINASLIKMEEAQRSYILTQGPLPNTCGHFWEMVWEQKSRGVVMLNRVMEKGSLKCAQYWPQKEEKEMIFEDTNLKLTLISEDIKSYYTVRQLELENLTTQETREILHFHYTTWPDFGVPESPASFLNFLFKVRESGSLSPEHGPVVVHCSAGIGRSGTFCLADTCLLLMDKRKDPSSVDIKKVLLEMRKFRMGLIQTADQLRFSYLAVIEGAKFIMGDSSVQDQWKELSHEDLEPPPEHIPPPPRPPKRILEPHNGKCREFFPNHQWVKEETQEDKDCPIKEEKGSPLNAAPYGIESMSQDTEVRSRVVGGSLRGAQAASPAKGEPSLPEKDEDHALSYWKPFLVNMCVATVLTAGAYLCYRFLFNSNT
Summary of the method: (§1)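 Human recombinant enzyme (PTPRZ1 or PTP1B) was used at 0.1 μM with p-NPP substrate. Released phosphate was detected with a phosphate sensor reagent as a fluorescence increase (excitation 430 nm, emission 450 nm). IC50 was derived from compound concentrations of 0.001–100 μM.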

[5] = molecular target: T1, Receptor-type tyrosine-protein phosphatase zeta; experiment: Inhibition of human recombinant PTPRZ1 using pNPP as substrate by fluorescence spectrometric analysis; summary of the method: as §1
[6] = molecular target: T1, Receptor-type tyrosine-protein phosphatase zeta; experiment: Inhibition of PTPRZ1 in human SH-SY5Y cells assessed as increase in TrkA tryrosine 490 phosphorylation at 1 to 10 uM after 20 mins by Western blot analysis relative to control; assay type: cell-based
Summary of the method: (§2)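 Human SH-SY5Y cells were grown in EMEM/F12 (1:1) with 10% FBS at 37 °C, 5% CO2, then switched to serum-free medium. They were treated for 20 min with 1.0, 5.0 or 10.0 μM compound or DMSO vehicle. Lysates (20 μg protein) were western blotted for phospho-TrkA Y490 and phospho-ALK Y1278, reprobed for total TrkA/ALK, detected by ECL and quantified by densitometry. Data are mean ± S.E.M., ANOVA/Tukey.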

[7] = molecular target: T1, Receptor-type tyrosine-protein phosphatase zeta; experiment: Inhibition of PTPRZ1 in human SH-SY5Y cells assessed as increase in Alk tryrosine 1278 phosphorylation at 1 to 10 uM after 20 mins by Western blot analysis relative to control; assay type: cell-based; summary of the method: as §2
[8] = Drug level in mouse plasma at 60 mg/kg after 1 hr by GC-MS analysis; assay type: ADME, organism-based
Summary of the method: (§3)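 Mice were dosed at 60 mg/kg by oral gavage and killed 1 h later. Brain and plasma were analyzed by GC-MS (EI at 70 eV, full scan m/z 50–600). Plasma (100 μL) was precipitated with three volumes of cold methanol, dried and reconstituted in heptane. The reference was a standard serially half-diluted in heptane from 5 μg/mL. Concentrations were a preliminary estimate.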

PC-12 = experiment: Cytoprotective activity against amphetamine-induced toxicity in rat PC12 cells at 1 uM after 20 hrs by MTT assay; assay type: functional, cell-based
Summary of the method: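 Rat PC12 cells were grown in RPMI-1640 with 10% FBS at 10^4 cells/well. They were incubated for 20 h with 1.0 mM amphetamine plus 1.0 μM compound. Viability was read by MTT: cells were washed, given medium with MTT (20 μL of a 5 mg/mL stock) for 4 h, solubilized in DMSO, and absorbance read at 570 nm. Data are mean ± S.E.M., compared by one-way ANOVA with Tukey's test.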

[9] = Drug level in mouse brain at 60 mg/kg after 1 hr by GC-MS analysis; assay type: ADME, organism-based; details: read-out: Drug uptake; summary of the method: as §3

| Structure (SMILES) | inhibition [1] | inhibition [2] | IC50 [5] | other results |
| --- | --- | --- | --- | --- |
| FC(F)(F)Sc1ccc(CN(Cc2ccc(SC(F)(F)F)cc2)Cc2ccc(SC(F)(F)F)cc2)cc1 | < 10% | ≥ 10% | – | – |
| O=C(Cc1ccc(S(=O)(=O)C(F)(F)F)cc1)NCc1ccc(S(=O)(=O)C(F)(F)F)cc1 | inactive | ≥ 10% | – | – |
| O=S(=O)(c1ccc(COc2ccc(S(=O)(=O)C(F)(F)F)cc2)cc1)C(F)(F)F | inactive | inactive | – | IC50 [3]: 3500 nM |
| FC(F)(F)Sc1ccc(CNCc2ccc(SC(F)(F)F)cc2)cc1 | ≥ 10% | ≥ 10% | 100 nM | IC50 ([4]; read-out: IC50): 700 nM |
| O=C(Nc1ccc(S(=O)(=O)C(F)(F)F)cc1)c1ccc(S(=O)(=O)C(F)(F)F)cc1 | inactive | inactive | – | – |
| FC(F)(F)Sc1ccc(OCc2ccncc2)cc1 | inactive | < 10% | – | – |
| O=C(NCc1ccc(SC(F)(F)F)cc1)c1ccc(SC(F)(F)F)cc1 | ≥ 10% | ≥ 10% | > 100000 nM | IC50 [4]: Not Active |
| O=C(Cc1ccc(SC(F)(F)F)cc1)Nc1ccc(SC(F)(F)F)cc1 | inactive | ≥ 10% | – | – |
| O=S(=O)(c1ccc(OCc2ccc(SC(F)(F)F)cc2)cc1)C(F)(F)F | inactive | inactive | – | fold change (FC) [6]: 2 to 3 |
| FC(F)(F)Sc1ccc(NCc2ccc(Cl)cc2)cc1 | – | inactive | – | – |
| FC(F)(F)Sc1ccc(CNCc2ccccc2)cc1 | – | inactive | – | – |
| O=C(Cc1ccc(S(=O)(=O)C(F)(F)F)cc1)Nc1ccc(S(=O)(=O)C(F)(F)F)cc1 | ≥ 10% | ≥ 10% | > 10000 nM | IC50 [4]: Not Active |
| O=C(Nc1ccc(SC(F)(F)F)cc1)c1ccc(SC(F)(F)F)cc1 | inactive | ≥ 10% | – | – |
| O=C(Cc1ccc(SC(F)(F)F)cc1)NCc1ccc(SC(F)(F)F)cc1 | ≥ 10% | ≥ 10% | 800 nM | IC50 [4]: Not Active |
| FC(F)(F)Sc1ccc(CNc2ccc(SC(F)(F)F)cc2)cc1 | inactive | ≥ 10% | – | – |
| FC(F)(F)Sc1ccc(NCc2ccccc2)cc1 | ≥ 10% | ≥ 10% | 5000 nM | IC50 ([4]; read-out: IC50): 1000 nM |
| FC(F)(F)Sc1ccc(COc2ccc(SC(F)(F)F)cc2)cc1 | ≥ 10% | ≥ 10% | 100 nM | fold change (FC) [6]: 2 to 3; IC50 [4]: Not Active; fold change (FC) [7]: 2; concentration at 1 h [8]: 100 to 300 ng/mL; Activity (PC-12): Active; concentration at 1 h [9]: 500 to 1000 ng/mL |
